# In the library only some 2.3% were active in any assay of this set; here they are far more common.
# TRPC6 activator = mouse TRPC6 channel activators, primary screen, cell-based, HEK293, membrane potential dye; HEK293-TRPC6 membrane potential dye fluorescence; stronger effect = higher value; 310,000 compounds, 0.13% hits; AID 2550, 2010; B-score at 10 µM;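 active = B-score of the integrated fluorescence ratio above library mean plus 3 SD, and starting fluorescence ratio within library mean plus 5 SD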;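 note: higher score means more depolarization so channel activation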
# Target sequence (Q61143 whole entry, looked up): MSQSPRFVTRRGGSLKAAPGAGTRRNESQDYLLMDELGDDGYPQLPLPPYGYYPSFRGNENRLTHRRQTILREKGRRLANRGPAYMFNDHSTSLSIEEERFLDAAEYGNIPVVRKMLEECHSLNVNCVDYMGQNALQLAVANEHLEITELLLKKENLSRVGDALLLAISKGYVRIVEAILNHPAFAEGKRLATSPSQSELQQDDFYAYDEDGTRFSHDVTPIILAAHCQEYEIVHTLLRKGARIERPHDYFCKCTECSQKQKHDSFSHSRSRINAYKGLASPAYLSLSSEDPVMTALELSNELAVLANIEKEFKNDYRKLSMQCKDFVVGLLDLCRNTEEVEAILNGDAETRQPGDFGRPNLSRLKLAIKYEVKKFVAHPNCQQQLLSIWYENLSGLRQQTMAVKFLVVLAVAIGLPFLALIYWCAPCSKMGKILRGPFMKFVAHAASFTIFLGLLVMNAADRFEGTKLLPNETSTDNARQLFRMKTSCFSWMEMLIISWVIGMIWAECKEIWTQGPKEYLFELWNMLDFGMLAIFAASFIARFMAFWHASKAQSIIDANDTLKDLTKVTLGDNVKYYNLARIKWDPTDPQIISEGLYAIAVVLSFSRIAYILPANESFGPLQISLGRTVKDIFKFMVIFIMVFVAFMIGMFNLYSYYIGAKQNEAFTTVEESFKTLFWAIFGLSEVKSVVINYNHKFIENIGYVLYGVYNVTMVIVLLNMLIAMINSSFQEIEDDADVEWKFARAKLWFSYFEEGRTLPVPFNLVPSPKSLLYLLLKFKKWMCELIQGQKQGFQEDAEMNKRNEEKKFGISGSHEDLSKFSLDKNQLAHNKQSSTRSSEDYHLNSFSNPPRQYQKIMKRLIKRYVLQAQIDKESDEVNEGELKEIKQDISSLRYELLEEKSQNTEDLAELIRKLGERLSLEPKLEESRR
# TRPC4 inh = inhibitors of mouse TRPC4 channel, primary screen, Fluo4 calcium, HEK293 TRPC4beta/mu-opioid cells. Short transient receptor potential channel 4 (Mus musculus), Q9QUQ5. DAMGO-evoked Fluo4 calcium flux; stronger effect = lower value. B-score at 10 µM. 300,000 compounds, 0.39% hits. AID 2247, 2010;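 active = B-score over 3 SD under the library average, no early fluorescence shift, positive overall ratio signal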
#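 System: stable TRPC4beta/mu-opioid receptor HEK293 cells; Dosing: single-point compound dosing; Measured by: Fluo4 Ca2+ flux fluorescence; Read-out basis: per-well B score of integrated baseline-normalized Fluo4 ratio.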
# TRPC4 potent = positive allosteric modulators of TRPC4, primary screen, cell-based, mouse TRPC4beta, HEK293 mu-opioid, Fluo-4 calcium; Short transient receptor potential channel 4 (Mus musculus), Q9QUQ5; DAMGO EC20, Fluo-4 Ca2+ flux; stronger effect = higher value; B-score at 10 µM; 310,000 compounds, 0.42% hits; AID 2227, 2009;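 active = B-score of calcium response area above 5 SD of library B-scores, with initial fluorescence ratio within 5 SD of library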
# TRPC4 act = activators of mouse TRPC4 channel, primary screen, Fluo4 calcium, HEK293 TRPC4beta/mu-opioid cells; 310,000 compounds, 0.49% hits; B-score at 10 µM; Fluo4 calcium fluorescence; stronger effect = higher value; Short transient receptor potential channel 4 (Mus musculus), Q9QUQ5;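 active = B-score above 5 SD of library B-scores, and initial fluorescence ratio not above library mean plus 5 SD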;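 note: positive B-score marks a calcium rise read as TRPC4 activation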
#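 Material: HEK293 stable line with TRPC4beta plus mu-opioid receptor; technique: Fluo4 calcium-sensitive dye fluorescence, kinetic, 1 Hz baseline; timing: Fluo4 dye loading 45 min at room temperature, 110 s recording; controls: assay buffer as low control, maximal DAMGO as high control; read-out: integrated baseline-normalised fluorescence ratio, converted to per-well B score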
# TRPC6 inh = mouse TRPC6 channel inhibitors, primary screen, cell-based, HEK293, membrane potential dye; Short transient receptor potential channel 6 (Mus musculus), Q61143; ACh-evoked depolarization; stronger effect = lower value; B-score at 10 µM; 310,000 compounds, 1.1% hits;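 active = B-score under library mean minus 3 SD, initial fluorescence not abnormally high, positive integrated signal ratio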;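 note: B-score derived from integrated fluorescence ratio over the kinetic read; more negative B-score means stronger inhibition of depolarization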
# Hits are given with their value; i = inactive; nt = no result shown.
SMILES,TRPC6 activator,TRPC4 inh,TRPC4 potent,TRPC4 act,TRPC6 inh
Cn1cc(C(=O)N2CCN(c3ccccc3)CC2)c(=O)c2cc(S(=O)(=O)N3CCCC3)ccc21,i,i,i,i,i
CC(C)N(C(=O)COC(=O)[C@H](C)NC(=O)c1ccco1)c1ccccc1,i,i,i,i,i
CCCOc1ccc(Br)cc1/C=N/O,i,-6,i,i,i
CCCCn1c(SCC(=O)N2c3ccccc3Sc3ccccc32)nc2c1c(=O)n(C)c(=O)n2C,i,i,117,i,i
COC(=O)C/C=C/[C@@H](C)[C@@H](/C=N/OC[C@H]1O[C@H](c2ccccc2)C=C[C@@H]1Oc1ccc(OC)cc1)OC,i,i,i,i,i
O=C(NCCc1cnc[nH]1)c1ccc(-c2ccccc2)cc1,i,i,i,106,i
Cc1ccccc1N(C(=O)c1snc(C(N)=O)c1N)C(C(=O)NCC1CCCO1)c1ccc(F)cc1 (stereo unspecified),i,-6,i,i,i
CCOc1cc(CNCCCN2CCOCC2)cc(Br)c1OCC(=O)Nc1cccc(C(F)(F)F)c1,i,-6,i,i,i
Cc1cc(OCCNCCO)cc(C)c1Cl,i,i,26,94,i
CCN(CC)CCCNC(=S)N1CCn2c(nc3ccccc32)C1,i,i,i,i,i
Cc1ccc(Nc2nc(N)c([N+](=O)[O-])c(N3CCOCC3)n2)cc1,i,i,i,i,i
CCSc1nnc(NC(=O)CCNS(=O)(=O)c2cc(Br)cnc2N)s1,i,i,i,i,i
CCN(CC)CCn1c(NCc2ccco2)nc2ccccc21,i,i,i,i,i
Cc1ccc(NC(=O)NCc2ccccn2)cc1Cl,i,i,i,i,i
Cc1csc2c(N3CCN(C(=O)NC(C)(C)C)CC3)ncnc12,i,i,i,84,i
O=C(Nc1ccc2c(c1)OCO2)c1cnn2cccnc12,i,i,50,i,i
Cc1ccc2sc(NNC(=O)C3=COCCO3)nc2c1C,i,i,i,i,i
COc1ccc(C(C(=O)Nc2ccc(C(C)C)cc2)N(Cc2ccco2)C(=O)CC2NC(=O)NC2=O)cc1 (stereo unspecified),i,i,i,i,i
O=C1CCN(CCc2ccccc2)CCN1[C@H](COc1ccccc1)Cc1ccccc1,i,nt,i,67,i
COc1cc(Nc2c3c(nc4ccccc24)CCC3)cc(OC)c1OC,i,i,i,i,i
O=c1[nH]cnc2sc3c(c12)CCN(Cc1ccccc1)C3,i,i,i,i,i
O=C(OCc1ccco1)c1ccc(S(=O)(=O)N2CCCCC2)cc1,i,i,i,i,i
O=c1c2cc(Br)ccc2nc(-c2ccc([N+](=O)[O-])cc2)n1O,i,i,i,81,i
O=C1CC(N2CCN(c3nc4ccccc4s3)CC2)C(=O)N1c1cccc(F)c1 (stereo unspecified),i,i,10,i,i
CN(C)C1(CNC(=O)CC(NC(=O)c2ccccc2Cl)c2ccccc2)CCCCC1 (stereo unspecified),i,-7,i,44,i
SMILES,TRPC6 activator,TRPC4 inh,TRPC4 potent,TRPC4 act,TRPC6 inh
O=C(OCC(=O)N1CCOCC1)c1cccc(S(=O)(=O)N2CCCc3ccccc32)c1,i,i,15,i,i
O=C(CN1C(=O)COc2ccccc21)N(Cc1ccccc1)Cc1ccccn1,i,i,i,i,i
COc1ccc(C(C(=O)NC2CCCC2)N(C(=O)c2csnn2)C2CC2)cc1 (stereo unspecified),i,i,i,i,i
CC1Oc2ccccc2C=C1/C=N/Nc1ccc(C(=O)O)cc1 (stereo unspecified),i,-5,i,i,i
COc1cc(C2CC(=O)c3c(ccc4ccccc34)N2)ccc1O (stereo unspecified),i,i,i,i,i
COc1ccccc1-n1cc(CN2CCCC(CO)(Cc3cccc(Cl)c3)C2)cn1 (stereo unspecified),i,-5,i,i,i
CCOC(=O)c1sc2nc(C)nc(NCCc3ccccn3)c2c1C,i,i,i,i,i
COc1ccc(CCNC(=O)C2CCN(C(=O)c3ccc(F)cc3)CC2)cc1,i,i,i,i,i
CCOC(=O)C1CCCN(C2CCN(Cc3nc(Cc4ccccc4)no3)CC2)C1 (stereo unspecified),i,i,11,i,i
Cc1c(CCOC(=O)c2cccc([N+](=O)[O-])c2)sc[n+]1CC(=O)c1ccccc1,i,-6,i,i,i
CCOc1ccc(CN2CCN(c3cc(C)nc4c5c(C)cc(C)nc5nn34)CC2)cc1,i,i,i,50,i
CCC1=NN(C(=O)c2ccc(Cl)cc2)C(O)(c2ccccc2)C1 (stereo unspecified),i,i,i,i,i
CCCN(CCC)CCCNC(=S)Nc1ccc2nc(N3CCN(C)CC3)cc(C)c2c1,i,i,13,i,i
CC(=O)C(C(C)=O)c1cc(NS(=O)(=O)c2ccccc2)ccc1NS(=O)(=O)c1ccccc1,i,i,i,47,i
O=C(CS(=O)(=O)c1cn(Cc2ccc(F)cc2)c2ccccc12)N1CCCCC1,i,i,i,i,i
COC(=O)C1CCN(Cc2cn(-c3ccccc3)nc2-c2ccc3c(c2)OCO3)CC1,i,i,i,83,i
COc1ccc(C(=O)OCCc2sc[n+](CC(=O)c3ccccc3)c2C)cc1,i,i,i,i,-5.26
Cc1ccc(SC[C@H](Cc2ccccc2)N2CCN(C)CCC2=O)cc1,i,nt,i,81,i
C=CSc1sc(Cl)c(N2CCOCC2)c1[N+](=O)[O-],i,i,i,i,i
COc1ccc2[nH]c(=O)c(CN(C(=O)c3ccco3)C3CCCCC3)cc2c1,i,i,10,i,i
CCCN(CCC)CCNC(=O)CCC(=O)Nc1ccc2nc(N3CCOCC3)cc(C)c2c1,i,i,i,97,i
Cc1ccc(Cn2c(=N)c(C(=O)NC3CCCC3)cc3c(=O)n4ccccc4nc32)cc1,i,i,78,66,i
COc1ccc(C2=CC(=O)C=CC2=O)cc1,i,i,i,91,i
CCN(CC)CCNC(=O)c1cc2cc3ccc(OC)cc3nc2o1,i,i,i,i,i
CN(C)CCCn1c(=O)n(CCc2ccccc2)c(=O)c2c3c(sc21)CCCCC3,i,i,22,i,i
SMILES,TRPC6 activator,TRPC4 inh,TRPC4 potent,TRPC4 act,TRPC6 inh
O=C([O-])c1cc(-c2ccccc2)cc(-c2ccccc2)[n+]1Cc1ccccc1,i,i,i,i,-5.41
COc1ccc(CC(=O)Nc2cc(C)on2)cc1OC,i,i,i,i,i
Nc1nc2ccccc2n1CCOc1ccc(F)cc1,i,-6,i,i,i
CCOc1ccc(N2CC(C(=O)Nc3ccc(S(=O)(=O)N4CCCCC4)cc3)CC2=O)cc1 (stereo unspecified),i,i,i,i,i
COc1ccc(C(=O)C2CCCN(Cc3cn[nH]c3-c3ccc(F)cc3)C2)cc1OC (stereo unspecified),i,i,i,44,i
CC(=O)Nc1ccc(NS(=O)(=O)c2ccccc2)cc1,i,i,i,i,i
